The test system of series [1] is Mycobacterium tuberculosis. The series can be described thus: Antitubercular activity against Mycobacterium tuberculosis isolate 12525 incubated for 7 days by microplate alamar blue assay. The format is functional. Conditions: isolate 12525, 168 h, time 7 day. The method in brief: (§1)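 MIC determined by microplate alamar blue assay (MABA) following a published protocol.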

The nature of series [2]: Toxicity in Mycobacterium tuberculosis H37Rv infected Balb/c mouse assessed as change in body weight at 25 mg/kg/day, po administered via gavage 5 times per week for 3 weeks starting from 10 days post-infection (reference value: 21.29 +/- 0.84 g). The format is organism-based. Conditions: in vivo, 504 h, time 21 day.
Series [3] deals with Mycobacterium tuberculosis. The series can be described thus: Antitubercular activity against Mycobacterium tuberculosis H37Rv infected in Balb/c mouse assessed as lung bacterial burden by measuring colony forming unit at 25 mg/kg/day, po administered via gavage 5 times per week for 3 weeks starting from 10 days post-infection and measured 24 hrs post last dose (reference value: 7.102 +/- 0.152 log10CFU). In kind it is functional. The following applies: time 22 day. The method in brief: (§2)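 Female SPF BALB/c mice, 6 per group, aerosol-infected with M. tuberculosis H37Rv to deposit 50-100 bacilli per lung. Compound suspended in 0.5% CMC, given by oral gavage from day 10 post-infection, 5 times per week for 3 weeks; controls got 0.5% CMC. Lungs harvested the day after the last dose, homogenised, diluted in HBSS, plated on 7H11 agar in duplicate, incubated 3 weeks at 37 °C. Result expressed as mean log10 CFU; t-test versus control.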

Series [4] relates to Mycobacterium tuberculosis. The series can be described thus: Antitubercular activity against Mycobacterium tuberculosis H37Rv incubated for 7 days by microplate alamar blue assay. The format is functional. The following applies: Mycobacterium tuberculosis, H37Rv, 168 h, time 7 day; read-out: MIC. The method in brief:
as §1

Series [5] concerns the target T1, Amine oxidase [flavin-containing] A (Homo sapiens, UniProt P21397).
T1 sequence (P21397 whole entry): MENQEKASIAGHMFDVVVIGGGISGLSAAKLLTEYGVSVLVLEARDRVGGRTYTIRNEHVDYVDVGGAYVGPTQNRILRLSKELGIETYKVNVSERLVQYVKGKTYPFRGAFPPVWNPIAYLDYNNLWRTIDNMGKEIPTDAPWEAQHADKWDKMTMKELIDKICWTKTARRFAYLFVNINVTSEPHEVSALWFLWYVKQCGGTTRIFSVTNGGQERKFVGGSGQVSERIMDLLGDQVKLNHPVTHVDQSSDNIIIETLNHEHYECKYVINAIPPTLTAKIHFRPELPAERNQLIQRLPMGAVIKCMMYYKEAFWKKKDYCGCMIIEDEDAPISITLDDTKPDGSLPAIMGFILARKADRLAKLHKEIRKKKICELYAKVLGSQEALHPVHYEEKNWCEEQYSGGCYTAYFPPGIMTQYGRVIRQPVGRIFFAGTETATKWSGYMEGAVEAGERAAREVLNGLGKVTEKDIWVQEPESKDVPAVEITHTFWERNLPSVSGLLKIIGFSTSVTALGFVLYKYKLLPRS
Description: Inhibition of recombinant human MAOA expressed in baculovirus infected insect cells using kynuramine as substrate measured after 20 mins by LC-MS/MS analysis. The method in brief:
(§3)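 Recombinant human MAO-A or MAO-B (50 μg/mL) in 100 mM potassium phosphate pH 7.4 with 5 mM MgCl2. Kynuramine substrate at 50 μM (MAO-A) or 25 μM (MAO-B). […] 4-Hydroxyquinoline formation measured by LC-MS/MS versus vehicle; IC50 derived.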

For series [6], the target named is T2, Amine oxidase [flavin-containing] B (Homo sapiens, UniProt P27338).
T2 sequence (P27338 whole entry): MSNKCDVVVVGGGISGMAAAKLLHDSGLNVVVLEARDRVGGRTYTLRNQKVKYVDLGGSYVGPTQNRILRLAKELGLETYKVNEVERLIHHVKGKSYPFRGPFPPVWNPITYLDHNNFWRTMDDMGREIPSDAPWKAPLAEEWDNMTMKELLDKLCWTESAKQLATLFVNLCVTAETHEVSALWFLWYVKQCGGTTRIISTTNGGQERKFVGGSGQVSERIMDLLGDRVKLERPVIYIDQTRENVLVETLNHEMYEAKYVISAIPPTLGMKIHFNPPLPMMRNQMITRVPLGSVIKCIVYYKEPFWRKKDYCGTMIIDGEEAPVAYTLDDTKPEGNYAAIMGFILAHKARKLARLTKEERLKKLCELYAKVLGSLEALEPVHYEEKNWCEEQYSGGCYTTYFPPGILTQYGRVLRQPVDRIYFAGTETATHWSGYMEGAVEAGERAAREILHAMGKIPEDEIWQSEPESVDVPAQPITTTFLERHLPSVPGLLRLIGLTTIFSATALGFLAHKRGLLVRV
The series can be described thus: Inhibition of recombinant human MAOB expressed in baculovirus infected insect cells using kynuramine as substrate measured after 20 mins by LC-MS/MS analysis. The method in brief:
as §3

The test system of another series is HepG2. Description: Cytotoxicity against human HepG2 cells assessed as reduction in cell viability measured after 48 hrs by MTT assay. In kind it is cell-based. Conditions: HepG2, 48 h. The method in brief: (§4)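 Cytotoxicity on Vero or HepG2 cells by MTT assay, run as previously reported.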
(Tetrazolium dyes change colour on reduction, which living cells bring about.)

The test system of the next series is Vero. The series can be described thus: Cytotoxicity against African green monkey Vero cells assessed as reduction in cell viability measured after 48 hrs by MTT assay. Conditions: Chlorocebus sabaeus. In kind it is cell-based. The method in brief: as §4
Series [7] can be described thus: Stability in CD-1 mouse liver microsome assessed as parent compound remaining at 1 uM measured after 30 mins in presence of NADPH by LC-MS/MS analysis. In kind it is ADME. The following applies: liver microsomes, read-out: Stabilty. The method in brief:
(§5)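 Liver microsomes (male CD-1 mouse or pooled human), 1 mg/mL protein, compound 1 µM, 37°C with shaking. Started with 1 mM NADPH or run without cofactor. Quenched with ice-cold ACN/MeOH containing internal standard. Parent quantified by LC-MS/MS; 30 min concentration normalised to time zero.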

Series [8] can be described thus: Stability in CD-1 mouse liver microsome at 1 uM measured after 30 mins in absence of NADPH by LC-MS/MS analysis. In kind it is ADME. Conditions: microsomes, 0.5 h. The method in brief:
as §5
Background: Liver microsomes are a subcellular fraction often used to study metabolism.

Series [9] is described as follows: Inhibition of mitochondrial protein synthesis in rat H9c2 cells measured after 5 days by ELISA. The format is cell-based. The following applies: H9c2, 120 h. The method in brief: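 H9C2 cells in DMEM with 10% FBS, seeded 1500/well. After 18 h, compound added at final 0.03–200 μM (3-fold series), then 5 days at 37 °C, 5% CO2; 0.5% DMSO negative control. MPS inhibition read by MitoBiogenesis In-Cell ELISA; IC50 calculated.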
In general terms: ELISA stands for enzyme-linked immunosorbent assay.

The nature of series [10]: Toxicity in Mycobacterium tuberculosis H37Rv infected Balb/c mouse assessed as change in body weight at 100 mg/kg/day, po administered via gavage 5 times per week for 3 weeks starting from 10 days post-infection (reference value: 21.29 +/- 0.84 g). The format is organism-based. The following applies: in vivo, 504 h, time 21 day.
The test system of series [11] is Mycobacterium tuberculosis. The series can be described thus: Antitubercular activity against Mycobacterium tuberculosis H37Rv infected in Balb/c mouse assessed as lung bacterial burden by measuring colony forming unit at 100 mg/kg/day, po administered via gavage 5 times per week for 3 weeks starting from 10 days post-infection and measured 24 hrs post last dose (reference value: 7.102 +/- 0.152 log10CFU). The format is functional. The following applies: time 22 day. The method in brief: as §2

The subject of series [12] is Mycobacterium tuberculosis. Description: Antitubercular activity against Mycobacterium tuberculosis H37Rv infected in Balb/c mouse assessed as reduction in lung bacterial burden at 50 to 100 mg/kg/day, po administered via gavage 5 times per week for 3 weeks starting from 10 days post-infection and measured 24 hrs post last dose. The format is functional, organism-based. The following applies: dose mg/kg/day 50-100, time 22.0 day. The method in brief: as §2

Series [13] deals with Mycobacterium tuberculosis. Description: Antitubercular activity against Mycobacterium tuberculosis H37Rv infected in Balb/c mouse assessed as reduction in lung bacterial burden at 25 to 100 mg/kg/day, po administered via gavage 5 times per week for 3 weeks starting from 10 days post-infection and measured 24 hrs post last dose. The format is functional, organism-based. The following applies: dose mg/kg/day 25-100, time 22.0 day. The method in brief: as §2

Converted amounts (≈) assume the structure as drawn. The source made the active and inactive calls.

The MIC is the smallest concentration in the dilution series that meets the test's criterion for growth inhibition. By IC50 is commonly meant the concentration needed to halve the response being measured.

Regarding `NNC(=O)c1ccncc1` [ISONIAZID], the MIC is more than 10 µg/mL in series [1] and 0.03 µg/mL (≈ 0.219 µM) in series [4]. Besides, the Activity came to 21.3 g in [2] and 1.929 log10CFU in series [3].

For the compound `CC(=O)NC[C@H]1CN(c2ccc(N3CCSCC3)c(F)c2)C(=O)O1` [SUTEZOLID], the 50% inhibitory concentration (IC50) was 13 µM in series [5]; 0.7 µM in series [6]; more than 64 µg/mL in the series with HepG2; more than 64 µg/mL in the series with Vero; 8.17 µM in series [9]. Further, the minimal inhibitory concentration (MIC) in [1] was 0.06 µg/mL (≈ 0.17 µM); in [4], 0.1 µg/mL (≈ 0.283 µM). Moreover, the remaining at 0.5 h, 1 µM in [7] was 54.8%. Besides, the Stabilty entry in series [8] is “Stable”.

Take `CC(=O)NC[C@H]1CN(c2ccc(N3CCOCC3)c(F)c2)C(=O)O1` [LINEZOLID]: the Activity in series [10] came to 20.83 g; in series [11], 4.136 log10CFU. Further, the results for the minimal inhibitory concentration (MIC) in series [1] and in series [4] were 0.23 µg/mL (≈ 0.682 µM) and 0.32 µg/mL (≈ 0.949 µM), respectively. In addition, the remaining at 0.5 h, 1 µM in series [7] worked out at 111%. In addition, the Stabilty entry in series [8] was “Stable”. Further, the result in series [12] was Active. In series [9], this compound came in with a 50% inhibitory concentration (IC50) of 7.98 µM.

`CC(=O)NC[C@@H]1OC(=O)N2c3cc(F)c(N4CCSCC4)cc3OC[C@@H]12`: the outcome in series [13] was Active.
